As usually defined, the Ki is a dissociation constant, usually derived from enzyme kinetics or from competition with a known ligand.

The text below walks through data of ChEMBL document CHEMBL1177647, “Synthesis and characterization of novel phenylindoles as potential probes for imaging of β-amyloid plaques in the brain” (Bioorg Med Chem, 2010).

Data set [1] in a line: Displacement of [125I]IMPY from amyloid beta42 by gamma counting. On the technique in general: Displacement assays read how much labelled ligand stays bound in the presence of the test substance.
Data set [2] deals with Stomach. Nature of the data set: Biodistribution in ddY mouse stomach at 0.2 to 0.4 uCi, iv after 10 mins measured per gram of organ. As to conditions: in vivo. In kind it is ADME, organism-based. The essentials: (§1)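 Radiotracer (0.2–0.4 μCi) given as a single tail-vein injection of 100 μL saline containing 10 μL ethanol to normal ddY mice (5 weeks old, 25–30 g). Mice were sacrificed at set times after injection. Organs were excised and weighed, and radioactivity was counted in an automatic gamma counter.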

The test system of data set [3] is Kidney. Nature of the data set: Biodistribution in ddY mouse kidney at 0.2 to 0.4 uCi, iv after 10 mins. As to conditions: in vivo. In kind it is ADME, organism-based. The procedure, abridged: as §1
Data set [4] deals with Spleen. Nature of the data set: Biodistribution in ddY mouse spleen at 0.2 to 0.4 uCi, iv after 30 mins. The class given is ADME, organism-based. The settings on record: in vivo, 0.5 h. The essentials: as §1
Data set [5] has as its system Heart. In words: Biodistribution in ddY mouse heart at 0.2 to 0.4 uCi, iv after 10 mins. The settings on record: in vivo. The class given is ADME, organism-based. The procedure, abridged:
as §1

Data set [6] concerns Spleen. Nature of the data set: Biodistribution in ddY mouse spleen at 0.2 to 0.4 uCi, iv after 60 mins. The settings on record: in vivo, 1 h. The class given is ADME, organism-based. The essentials: as §1
For data set [7], the system named is Blood. In words: Biodistribution in ddY mouse blood at 0.2 to 0.4 uCi, iv after 10 mins. The class given is ADME, organism-based. The settings on record: in vivo. The procedure, abridged: as §1
For data set [8], the system named is Brain. In words: Biodistribution in ddY mouse brain at 0.2 to 0.4 uCi, iv after 30 mins. The class given is ADME, organism-based. The settings on record: in vivo, 0.5 h. The essentials:
as §1

Data set [9] concerns Brain. In words: Biodistribution in ddY mouse brain at 0.2 to 0.4 uCi, iv after 2 mins. In kind it is ADME, organism-based. The settings on record: in vivo. The procedure, abridged:
as §1

Data set [10] relates to Heart. In words: Biodistribution in ddY mouse heart at 0.2 to 0.4 uCi, iv after 60 mins. In kind it is ADME, organism-based. As to conditions: in vivo, 1 h. The procedure, abridged:
as §1

Data set [11] relates to Pancreas. Nature of the data set: Biodistribution in ddY mouse pancreas at 0.2 to 0.4 uCi, iv after 10 mins. As to conditions: in vivo. In kind it is ADME, organism-based. The essentials:
as §1

Data set [12] relates to Liver. In words: Biodistribution in ddY mouse liver at 0.2 to 0.4 uCi, iv after 30 mins. In kind it is ADME, organism-based. The settings on record: in vivo, 0.5 h. The essentials:
as §1

Data set [13] relates to Liver. In words: Biodistribution in ddY mouse liver at 0.2 to 0.4 uCi, iv after 2 mins. The class given is ADME, organism-based. The settings on record: in vivo. The procedure, abridged: as §1
In data set [14] the test system is Brain. In words: Biodistribution in ddY mouse brain at 0.2 to 0.4 uCi, iv after 60 mins. In kind it is ADME, organism-based. As to conditions: in vivo, 1 h. The procedure, abridged:
as §1

Data set [15] deals with Spleen. Nature of the data set: Biodistribution in ddY mouse spleen at 0.2 to 0.4 uCi, iv after 2 mins. In kind it is ADME, organism-based. As to conditions: in vivo. The essentials:
as §1

Data set [16] relates to Kidney. Nature of the data set: Biodistribution in ddY mouse kidney at 0.2 to 0.4 uCi, iv after 2 mins. As to conditions: in vivo. In kind it is ADME, organism-based. The procedure, abridged: as §1
Data set [17] concerns Brain. Nature of the data set: Biodistribution in ddY mouse brain at 0.2 to 0.4 uCi, iv after 10 mins. In kind it is ADME, organism-based. As to conditions: in vivo. The procedure, abridged:
as §1

Data set [18] has as its system Pancreas. Nature of the data set: Biodistribution in ddY mouse pancreas at 0.2 to 0.4 uCi, iv after 60 mins. In kind it is ADME, organism-based. As to conditions: in vivo, 1 h. The essentials:
as §1

For data set [19], the system named is Heart. In words: Biodistribution in ddY mouse heart at 0.2 to 0.4 uCi, iv after 2 mins. In kind it is ADME, organism-based. The settings on record: in vivo. The procedure, abridged:
as §1

Data set [20] has as its system Pancreas. In words: Biodistribution in ddY mouse pancreas at 0.2 to 0.4 uCi, iv after 30 mins. The class given is ADME, organism-based. The settings on record: in vivo, 0.5 h. The essentials: as §1
Data set [21] concerns Kidney. Nature of the data set: Biodistribution in ddY mouse kidney at 0.2 to 0.4 uCi, iv after 60 mins. In kind it is ADME, organism-based. The settings on record: in vivo, 1 h. The procedure, abridged:
as §1

For data set [22], the system named is Spleen. In words: Biodistribution in ddY mouse spleen at 0.2 to 0.4 uCi, iv after 10 mins. In kind it is ADME, organism-based. As to conditions: in vivo. The procedure, abridged:
as §1

Data set [23] has as its system Stomach. In words: Biodistribution in ddY mouse stomach at 0.2 to 0.4 uCi, iv after 60 mins measured per gram of organ. In kind it is ADME, organism-based. As to conditions: in vivo, 1 h. The procedure, abridged:
as §1

For data set [24], the system named is Kidney. Nature of the data set: Biodistribution in ddY mouse kidney at 0.2 to 0.4 uCi, iv after 30 mins. The class given is ADME, organism-based. The settings on record: in vivo, 0.5 h. The procedure, abridged: as §1
Data set [25] deals with Intestine. In words: Biodistribution in ddY mouse intestine at 0.2 to 0.4 uCi, iv after 30 mins. In kind it is ADME, organism-based. The settings on record: in vivo, 0.5 h. The essentials: as §1
Data set [26] concerns Blood. Nature of the data set: Biodistribution in ddY mouse blood at 0.2 to 0.4 uCi, iv after 60 mins. The class given is ADME, organism-based. As to conditions: in vivo, 1 h. The essentials: as §1
Data set [27] has as its system Liver. In words: Biodistribution in ddY mouse liver at 0.2 to 0.4 uCi, iv after 10 mins. The class given is ADME, organism-based. The settings on record: in vivo. The essentials: as §1
The subject of data set [28] is Intestine. Nature of the data set: Biodistribution in ddY mouse intestine at 0.2 to 0.4 uCi, iv after 60 mins. In kind it is ADME, organism-based. As to conditions: in vivo, 1 h. The procedure, abridged:
as §1

For data set [29], the system named is Heart. In words: Biodistribution in ddY mouse heart at 0.2 to 0.4 uCi, iv after 30 mins. In kind it is ADME, organism-based. The settings on record: in vivo, 0.5 h. The procedure, abridged:
as §1

For data set [30], the system named is Intestine. In words: Biodistribution in ddY mouse intestine at 0.2 to 0.4 uCi, iv after 10 mins. The class given is ADME, organism-based. As to conditions: in vivo. The essentials: as §1
Data set [31] relates to Pancreas. Nature of the data set: Biodistribution in ddY mouse pancreas at 0.2 to 0.4 uCi, iv after 2 mins. The class given is ADME, organism-based. As to conditions: in vivo. The essentials: as §1
For data set [32], the system named is Liver. In words: Biodistribution in ddY mouse liver at 0.2 to 0.4 uCi, iv after 60 mins. The class given is ADME, organism-based. The settings on record: in vivo, 1 h. The procedure, abridged:
as §1

Data set [33] deals with Intestine. In words: Biodistribution in ddY mouse intestine at 0.2 to 0.4 uCi, iv after 2 mins. The settings on record: in vivo. In kind it is ADME, organism-based. The essentials: as §1
Data set [34] relates to Stomach. In words: Biodistribution in ddY mouse stomach at 0.2 to 0.4 uCi, iv after 2 mins measured per gram of organ. In kind it is ADME, organism-based. As to conditions: in vivo. The essentials: as §1
Data set [35] has as its system Blood. Nature of the data set: Biodistribution in ddY mouse blood at 0.2 to 0.4 uCi, iv after 2 mins. The class given is ADME, organism-based. The settings on record: in vivo. The essentials:
as §1

Data set [36] has as its system Blood. In words: Biodistribution in ddY mouse blood at 0.2 to 0.4 uCi, iv after 30 mins. As to conditions: in vivo, 0.5 h. In kind it is ADME, organism-based. The procedure, abridged:
as §1

The test system of data set [37] is Stomach. In words: Biodistribution in ddY mouse stomach at 0.2 to 0.4 uCi, iv after 30 mins measured per gram of organ. The class given is ADME, organism-based. The settings on record: in vivo, 0.5 h. The procedure, abridged:
as §1

In turn, `CN(C)c1ccc(-n2ccc3cc(I)ccc32)cc1` came in with an inhibition constant Ki in data set [1] above 10000 nM.

In the case of `Oc1ccc(-c2cc3cc(I)ccc3[nH]2)cc1`, the Ki in data set [1] was found to be 32.9 nM.

In [1], `CNc1ccc(-c2cc3cc(I)ccc3[nH]2)cc1` had an inhibition constant Ki of 27 nM.

Turning to `CNc1ccc(-c2cc3cc([125I])ccc3[nH]2)cc1`, the Drug uptake worked out at 1.34 %ID in the data set on Stomach [2]; 4.31 % ID/g in the data set on Kidney [3]; 10.34 % ID/g in the data set with Spleen [4]; 3.59 % ID/g in the data set with Heart [5]; 5.89 % ID/g with Spleen [6]; 1.71 % ID/g in the data set on Blood [7]. Besides, the Drug uptake is 1.42 % ID/g in the data set on Brain [8]; 1.1 % ID/g in the data set on Brain [9]; 1.88 % ID/g in the data set on Heart [10]; 2.87 % ID/g in the data set on Pancreas [11]; 23.07 % ID/g in the data set on Liver [12]; 22.85 % ID/g in the data set on Liver [13]. The Drug uptake in the data set with Brain [14] is 0.83 % ID/g; with Spleen [15], 7.83 % ID/g; with Kidney [16] it was 5.53 % ID/g; with Brain [17] it was 1.68 % ID/g; in the data set on Pancreas [18], 1.27 % ID/g; with Heart [19] it was 5.68 % ID/g. Besides, the Drug uptake in the data set on Pancreas [20] came to 2.12 % ID/g; in the data set on Kidney [21], 2.61 % ID/g; with Spleen [22], 19.67 % ID/g; in the data set with Stomach [23], 1.68 %ID; with Kidney [24], 3.84 % ID/g; in the data set on Intestine [25], 8.54 % ID/g. The Drug uptake in the data set with Blood [26] amounted to 0.8 % ID/g; with Liver [27], 26.83 % ID/g; in the data set on Intestine [28] it was 9.48 % ID/g; in the data set on Heart [29], 2.96 % ID/g; with Intestine [30], 3.57 % ID/g; in the data set on Pancreas [31], 2.31 % ID/g. The Drug uptake in the data set with Liver [32] is 15.89 % ID/g; with Intestine [33], 0.97 % ID/g; in the data set with Stomach [34] it was 0.52 %ID; with Blood [35], 3.77 % ID/g; in the data set on Blood [36] it was 1.36 % ID/g; with Stomach [37], 2.55 %ID.
